# From ChEMBL document CHEMBL3797184, “Benzo[d]thiazol-2-yl(piperazin-1-yl)methanones as new anti-mycobacterial chemotypes: Design, synthesis, biological evaluation and 3D-QSAR studies” (Eur J Med Chem, 2016)
# What was measured:
# [1] = test system: Mycobacterium tuberculosis; assay: Antitubercular activity against Mycobacterium tuberculosis H37Rv ATCC 27294 after 28 days by two-fold serial dilution method; type: functional; details: for MIC: Mycobacterium tuberculosis, H37Rv ATCC 27294, 672 h
# Summary of the method: (§1)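 NCCLS-recommended agar dilution run in triplicate against H37Rv ATCC 27294. Two-fold dilutions (50.0 to 0.4 µg/mL) in Middlebrook 7H11 agar with OADC. Inoculum came from fresh 7H11/OADC slants, adjusted to 1 mg/mL wet weight in 0.05% Tween 80 saline and diluted 10^-2 (~10^7 cfu/mL). 5 µL was spotted per tube, incubated at 37 °C and read at 28 days as MIC.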
# [2] = test system: Mycobacterium tuberculosis; assay: Antitubercular activity against Mycobacterium tuberculosis clinical isolate by BACTEC 460 TB method; type: functional
# [3] = Cytotoxicity against mouse RAW264.7 cells at 50 ug/ml after 72 hrs by MTT assay; type: cell-based; details: read-out: INH
# [4] = Therapeutic index, ratio of cytotoxicity against mouse RAW264.7 cells to antitubercular activity against Mycobacterium tuberculosis H37Rv ATCC 27294; type: cell-based; details: read-out: TI
# [5] = test system: Mycobacterium tuberculosis; assay: Antitubercular activity against Mycobacterium tuberculosis […] by microplate Alamar blue assay; type: functional
# [6] = test system: Mycobacterium tuberculosis; assay: Antitubercular activity against Mycobacterium tuberculosis; type: functional; summary of the method: as §1
smiles,measurement,setting,value
CCOC(=O)c1nc2ccccc2s1,MIC,[1],121 µM
O=C(c1nc2ccccc2s1)N1CCSCC1,MIC,[1],94.6 µM
Cc1c(CN2CCN(C)CC2)cc(-c2ccc(Cl)cc2)n1-c1ccc(Cl)cc1,MIC,[2],1.5 µg/mL
O=C(c1nc2cc(Cl)ccc2s1)N1CCN(c2cnccn2)CC1,-logMIC,[1],4.76
same,MIC,[1],17.4 µM
same,"cytotoxicity at 72 h, 50 ug/ml",[3],54.9%
O=C(c1nc2ccccc2s1)N1CCN(c2ccncc2)CC1,-logMIC,[1],5.02
same,MIC,[1],9.63 µM
same,"cytotoxicity at 72 h, 50 ug/ml",[3],62%
O=C(c1nc2cc(Cl)ccc2s1)N1CCN(C(c2ccccc2)c2ccccc2)CC1,-logMIC,[1],5.76
same,MIC,[1],1.74 µM
same,"cytotoxicity at 72 h, 50 ug/ml",[3],52.9%
COc1ccc(N2CCN(C(=O)c3nc4ccccc4s3)CC2)cc1,-logMIC,[1],4.45
same,MIC,[1],35.4 µM
CC(=O)c1ccc(N2CCN(C(=O)c3nc4ccccc4s3)CC2)cc1,-logMIC,[1],5.37
same,MIC,[1],4.27 µM
same,"cytotoxicity at 72 h, 50 ug/ml",[3],62.3%
CCOC(=O)c1nc2cc(Cl)ccc2s1,MIC,[1],12.9 µM
same,"cytotoxicity at 72 h, 50 ug/ml",[3],37.4%
COc1ccccc1N1CCN(C(=O)c2nc3cc(Cl)ccc3s2)CC1,-logMIC,[1],5.09
same,MIC,[1],8.06 µM
same,"cytotoxicity at 72 h, 50 ug/ml",[3],63.4%
CC(=O)c1ccc(N2CCN(C(=O)c3nc4cc(C(F)(F)F)ccc4s3)CC2)cc1,-logMIC,[1],4.84
same,MIC,[1],14.4 µM
same,"cytotoxicity at 72 h, 50 ug/ml",[3],30.6%
COc1ccccc1N1CCN(C(=O)c2nc3ccccc3s2)CC1,-logMIC,[1],5.05
same,MIC,[1],8.84 µM
same,"cytotoxicity at 72 h, 50 ug/ml",[3],53.4%
O=C(c1nc2ccccc2s1)N1CCN(c2ccccc2)CC1,-logMIC,[1],5.32
same,MIC,[1],4.82 µM
same,"cytotoxicity at 72 h, 50 ug/ml",[3],67.2%
COc1ccccc1N1CCN(C(=O)c2nc3cc(C(F)(F)F)ccc3s2)CC1,MIC,[1],59.3 µM
O=C(c1nc2cc(C(F)(F)F)ccc2s1)N1CCOCC1,MIC,[1],2.47 µM
same,selectivity ratio,[4],> 60
same,"cytotoxicity at 72 h, 50 ug/ml",[3],24.6%
O=C(c1nc2cc(Cl)ccc2s1)N1CCOCC1,MIC,[1],22.1 µM
same,"cytotoxicity at 72 h, 50 ug/ml",[3],26.1%
CCOC(=O)c1nc2cc(C(F)(F)F)ccc2s1,MIC,[1],22.7 µM
same,"cytotoxicity at 72 h, 50 ug/ml",[3],29.1%
O=C(c1nc2cc(C(F)(F)F)ccc2s1)N1CCN(c2ccccc2)CC1,MIC,[1],31.9 µM
O=C(c1nc2cc(Cl)ccc2s1)N1CCN(c2ccccc2)CC1,-logMIC,[1],4.76
same,MIC,[1],17.5 µM
same,"cytotoxicity at 72 h, 50 ug/ml",[3],41.2%
O=C(c1nc2cc(C(F)(F)F)ccc2s1)N1CCN(c2ccncc2)CC1,-logMIC,[1],5.1
same,MIC,[1],7.96 µM
same,"cytotoxicity at 72 h, 50 ug/ml",[3],17.5%
COc1ccc(N2CCN(C(=O)c3nc4cc(C(F)(F)F)ccc4s3)CC2)cc1,-logMIC,[1],5.13
same,MIC,[1],7.42 µM
same,"cytotoxicity at 72 h, 50 ug/ml",[3],19.4%
CC(=O)c1ccc(N2CCN(C(=O)c3nc4cc(Cl)ccc4s3)CC2)cc1,-logMIC,[1],5.41
same,MIC,[1],3.9 µM
same,"cytotoxicity at 72 h, 50 ug/ml",[3],30.8%
CN1CCN(C(=O)c2nc3cc(C(F)(F)F)ccc3s2)CC1,-logMIC,[1],4.72
same,MIC,[1],19 µM
same,"cytotoxicity at 72 h, 50 ug/ml",[3],12.6%
O=C(c1nc2cc(C(F)(F)F)ccc2s1)N1CCCCC1,MIC,[1],39.8 µM
CC(=O)N1CCN(C(=O)c2nc3cc(C(F)(F)F)ccc3s2)CC1,-logMIC,[1],5.36
same,MIC,[1],4.37 µM
same,"cytotoxicity at 72 h, 50 ug/ml",[3],20.2%
CN1CCN(C(=O)c2nc3cc(Cl)ccc3s2)CC1,MIC,[1],84.5 µM
O=C(c1nc2ccccc2s1)N1CCCCC1,MIC,[1],101 µM
COc1ccc(N2CCN(C(=O)c3nc4cc(Cl)ccc4s3)CC2)cc1,-logMIC,[1],5.09
same,MIC,[1],8.06 µM
same,"cytotoxicity at 72 h, 50 ug/ml",[3],42.8%
O=C(c1nc2cc(Cl)ccc2s1)N1CCN(c2ccncc2)CC1,-logMIC,[1],4.46
same,MIC,[1],34.8 µM
O=C(c1nc2cc(C(F)(F)F)ccc2s1)N1CCN(c2cnccn2)CC1,-logMIC,[1],5.1
same,MIC,[1],7.94 µM
same,"cytotoxicity at 72 h, 50 ug/ml",[3],28.1%
CN1CCN(/N=C\c2cc(C(F)(F)F)nc3c(C(F)(F)F)cccc23)CC1,MIC,[5],3.56 µg/mL
CC(=O)N1CCN(C(=O)c2nc3cc(Cl)ccc3s2)CC1,-logMIC,[1],4.41
same,MIC,[1],38.6 µM
CN1CCN(C(=O)c2nc3ccccc3s2)CC1,-logMIC,[1],4.92
same,MIC,[1],12 µM
same,"cytotoxicity at 72 h, 50 ug/ml",[3],52.1%
O=C(c1nc2ccccc2s1)N1CCN(c2cnccn2)CC1,-logMIC,[1],4.72
same,MIC,[1],19.2 µM
same,"cytotoxicity at 72 h, 50 ug/ml",[3],65.3%
O=C(c1nc2ccccc2s1)N1CCN(C(c2ccccc2)c2ccccc2)CC1,-logMIC,[1],5.72
same,MIC,[1],1.89 µM
same,"cytotoxicity at 72 h, 50 ug/ml",[3],60.7%
O=C(c1nc2ccccc2s1)N1CCOCC1,MIC,[1],6.28 µM
same,"cytotoxicity at 72 h, 50 ug/ml",[3],36.2%
O=C(c1nc2cc(Cl)ccc2s1)N1CCCCC1,MIC,[1],44.5 µM
O=C(c1nc2cc(C(F)(F)F)ccc2s1)N1CCN(C(c2ccccc2)c2ccccc2)CC1,MIC,[1],51.9 µM
O=C(c1nc2cc(Cl)ccc2s1)N1CCSCC1,MIC,[1],20.9 µM
same,"cytotoxicity at 72 h, 50 ug/ml",[3],62.5%
CC(C)C(NC(=O)OCC1c2ccccc2-c2ccccc21)C(=O)O/N=C1\c2ccccc2-c2c1c(N1CCN(c3ccccn3)CC1)nc1ccc(Br)cc21 (stereo not drawn),MIC,[6],1.47 µg/mL
CC(=O)N1CCN(C(=O)c2nc3ccccc3s2)CC1,-logMIC,[1],5.27
same,MIC,[1],5.39 µM
same,"cytotoxicity at 72 h, 50 ug/ml",[3],48.8%
O=C(c1nc2cc(C(F)(F)F)ccc2s1)N1CCSCC1,MIC,[1],2.35 µM
same,selectivity ratio,[4],> 60
same,"cytotoxicity at 72 h, 50 ug/ml",[3],18.1%
CC[C@@H](CO)NCCN[C@@H](CC)CO [ETHAMBUTOL],MIC,[1],7.64 µM
NNC(=O)c1ccncc1 [ISONIAZID],MIC,[1],0.72 µM
NC(=O)c1cnccn1 [PYRAZINAMIDE],MIC,[1],50.8 µM
CO[C@H]1/C=C/O[C@@]2(C)Oc3c(C)c(O)c4c(O)c(c(/C=N/N5CCN(C)CC5)c(O)c4c3C2=O)NC(=O)/C(C)=C\C=C\[C@H](C)[C@H](O)[C@@H](C)[C@@H](O)[C@@H](C)[C@H](OC(C)=O)[C@@H]1C [RIFAMPIN],MIC,[1],0.24 µM
